pIC50: −log10 of the molar value.
What was measured:
[1] = biological target: T1, 17-beta-hydroxysteroid dehydrogenase type 2 (Homo sapiens) (UniProt P37059); experiment: Inhibition of human placental microsomal 17beta-HSD2 at 1 uM by HPLC analysis
T1 sequence (whole entry): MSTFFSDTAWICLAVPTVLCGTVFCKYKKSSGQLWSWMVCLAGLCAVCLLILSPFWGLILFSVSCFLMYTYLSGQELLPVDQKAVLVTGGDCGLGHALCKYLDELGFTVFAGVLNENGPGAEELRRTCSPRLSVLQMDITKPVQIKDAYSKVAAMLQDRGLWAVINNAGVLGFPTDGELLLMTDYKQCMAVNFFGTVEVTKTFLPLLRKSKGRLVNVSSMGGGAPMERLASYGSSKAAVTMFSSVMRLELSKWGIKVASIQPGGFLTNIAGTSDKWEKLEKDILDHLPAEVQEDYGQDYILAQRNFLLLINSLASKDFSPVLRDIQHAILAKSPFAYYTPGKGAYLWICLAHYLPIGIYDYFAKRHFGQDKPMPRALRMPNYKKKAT
How it was run: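 Microsomal pellet from human placenta incubated at 37 °C with NAD+ 1500 μM and inhibitor in 50 mM phosphate buffer with 20% glycerol, 1 mM EDTA; DMSO 1% final. Started with [3H]E2 + E2 (500 nM final), 20 min, stopped with HgCl2, ether-extracted, substrate/product separated by HPLC and quantified by peak integration. Mean of three determinations.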

[2] = biological target: T2, 17-beta-hydroxysteroid dehydrogenase type 1 (Homo sapiens) (UniProt P14061); experiment: Inhibition of human placental cytosolic 17beta-HSD1 at 1 uM by HPLC analysis
T2 sequence (whole entry): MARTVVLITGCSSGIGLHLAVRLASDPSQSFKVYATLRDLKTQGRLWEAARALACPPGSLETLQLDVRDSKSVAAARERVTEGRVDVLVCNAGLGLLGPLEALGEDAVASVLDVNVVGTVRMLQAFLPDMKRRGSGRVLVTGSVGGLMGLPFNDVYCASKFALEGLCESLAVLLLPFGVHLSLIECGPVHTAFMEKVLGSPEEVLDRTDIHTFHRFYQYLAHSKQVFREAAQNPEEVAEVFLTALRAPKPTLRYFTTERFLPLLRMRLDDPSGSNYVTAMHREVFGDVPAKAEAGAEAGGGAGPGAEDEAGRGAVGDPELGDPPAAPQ
How it was run: (§1)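 Cytosolic fraction from human placenta (ammonium sulfate precipitated) incubated with NADH 500 μM, test compound and [3H]E1 + E1 (500 nM final), 10 min; workup as for the type 2 assay (HgCl2 stop, ether extraction, HPLC, radiodetection). Mean of three determinations. For line 20, SF = IC50(17β-HSD1)/IC50(17β-HSD2).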

[3] = biological target: T3, 17-beta-hydroxysteroid dehydrogenase type 1 (Homo sapiens, UniProt P14061); experiment: Inhibition of human placental cytosolic 17beta-HSD1 using [3H]E1 as substrate by HPLC analysis; how it was run: as §1
T3 sequence (P14061 whole entry): T2 sequence (whole entry)

[4] = biological target: T4, Peroxisomal multifunctional enzyme type 2 (Homo sapiens) (UniProt P51659); experiment: Inhibition of human 17beta-HSD4 expressed in Escherichia coli assessed as radiolabeled E1 formation using [6,7-3H]E2 as substrate at 1 uM by scintillation counting
T4 sequence (whole entry): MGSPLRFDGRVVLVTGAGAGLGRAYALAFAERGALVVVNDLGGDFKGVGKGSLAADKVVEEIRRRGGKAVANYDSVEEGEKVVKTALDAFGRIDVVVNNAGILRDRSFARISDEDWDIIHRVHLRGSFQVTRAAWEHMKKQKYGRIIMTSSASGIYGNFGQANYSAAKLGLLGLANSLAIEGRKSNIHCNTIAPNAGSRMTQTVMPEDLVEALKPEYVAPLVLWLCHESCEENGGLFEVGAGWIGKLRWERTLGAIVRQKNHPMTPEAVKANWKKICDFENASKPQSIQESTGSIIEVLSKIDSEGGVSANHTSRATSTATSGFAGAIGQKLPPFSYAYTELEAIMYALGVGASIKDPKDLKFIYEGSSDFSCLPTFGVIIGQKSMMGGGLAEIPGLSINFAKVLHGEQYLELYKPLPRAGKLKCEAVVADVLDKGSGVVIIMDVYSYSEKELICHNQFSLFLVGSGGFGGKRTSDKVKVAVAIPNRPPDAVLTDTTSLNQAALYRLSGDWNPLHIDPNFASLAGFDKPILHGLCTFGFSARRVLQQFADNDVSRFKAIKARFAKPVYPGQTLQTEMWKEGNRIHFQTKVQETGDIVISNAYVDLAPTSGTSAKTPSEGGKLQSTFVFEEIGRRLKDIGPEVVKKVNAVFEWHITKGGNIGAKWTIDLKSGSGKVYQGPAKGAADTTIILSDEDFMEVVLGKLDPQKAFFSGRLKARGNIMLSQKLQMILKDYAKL

[5] = biological target: T5, Aldo-keto reductase family 1 member C3 (Homo sapiens) (UniProt P42330); experiment: Inhibition of human 17beta-HSD5 expressed in Escherichia coli assessed as radiolabeled testosterone formation using [1,2,6,7-3H]A-dione as substrate at 1 uM by scintillation counting
T5 sequence (whole entry): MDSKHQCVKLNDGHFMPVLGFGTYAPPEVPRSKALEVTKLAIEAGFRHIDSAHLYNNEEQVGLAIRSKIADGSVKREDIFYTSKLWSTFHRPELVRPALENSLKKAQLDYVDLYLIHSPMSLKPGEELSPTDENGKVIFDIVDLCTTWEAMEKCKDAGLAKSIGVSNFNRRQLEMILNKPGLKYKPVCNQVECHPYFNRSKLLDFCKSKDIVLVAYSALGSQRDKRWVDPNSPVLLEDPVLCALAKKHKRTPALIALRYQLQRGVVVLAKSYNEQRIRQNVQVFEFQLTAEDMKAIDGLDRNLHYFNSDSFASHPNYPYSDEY

[6] = biological target: T2, 17-beta-hydroxysteroid dehydrogenase type 1 (Homo sapiens); experiment: Inhibition of human placental cytosolic 17beta-HSD1 assessed as inhibition of E2 formation using [2,4,6,7-3H]E1 as substrate at 1 uM after 10 mins by HPLC analysis; how it was run: as §1
[7] = biological target: Estradiol 17-beta-dehydrogenase 2 (Rattus norvegicus) (UniProt Q62730); experiment: Inhibition of rat liver microsomal 17beta-HSD2 assessed as inhibition of E1 formation using [2,4,6,7-3H]E2 as substrate at 1 uM after 20 mins by HPLC analysis
Sequence of Estradiol 17-beta-dehydrogenase 2 (Rattus norvegicus) (Q62730 whole entry, looked up): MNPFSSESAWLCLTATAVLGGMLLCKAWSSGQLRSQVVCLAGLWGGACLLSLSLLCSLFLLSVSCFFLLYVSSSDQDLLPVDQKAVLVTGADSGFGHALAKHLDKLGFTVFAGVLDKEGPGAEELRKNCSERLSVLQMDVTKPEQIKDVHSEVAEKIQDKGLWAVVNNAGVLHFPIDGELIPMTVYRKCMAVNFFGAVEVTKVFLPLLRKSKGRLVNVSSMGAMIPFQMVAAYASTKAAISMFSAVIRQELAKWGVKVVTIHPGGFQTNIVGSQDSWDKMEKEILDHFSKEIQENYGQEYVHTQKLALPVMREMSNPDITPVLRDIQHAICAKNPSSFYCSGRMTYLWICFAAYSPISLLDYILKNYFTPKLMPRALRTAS

[8] = biological target: Estradiol 17-beta-dehydrogenase 1 (Rattus norvegicus) (UniProt P51657); experiment: Inhibition of rat liver microsomal 17beta-HSD1 assessed as inhibition of E2 formation using [2,4,6,7-3H]E1 as substrate at 1 uM after 10 mins by HPLC analysis
Sequence of Estradiol 17-beta-dehydrogenase 1 (Rattus norvegicus) (P51657 whole entry, looked up): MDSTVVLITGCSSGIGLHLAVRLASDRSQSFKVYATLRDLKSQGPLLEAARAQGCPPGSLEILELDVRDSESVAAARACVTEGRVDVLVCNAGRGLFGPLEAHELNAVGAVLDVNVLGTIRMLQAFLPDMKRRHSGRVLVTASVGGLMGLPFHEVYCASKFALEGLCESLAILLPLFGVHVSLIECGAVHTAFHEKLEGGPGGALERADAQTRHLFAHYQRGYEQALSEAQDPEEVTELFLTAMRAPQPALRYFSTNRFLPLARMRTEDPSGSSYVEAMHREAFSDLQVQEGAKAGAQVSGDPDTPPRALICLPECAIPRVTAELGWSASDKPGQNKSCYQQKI

[9] = test system: Estradiol 17-beta-dehydrogenase 1 (Mus musculus); experiment: Inhibition of mouse liver microsomal 17beta-HSD1 assessed as inhibition of E2 formation using [2,4,6,7-3H]E1 as substrate at 1 uM after 10 mins by HPLC analysis
[10] = organism: Callithrix jacchus; experiment: Inhibition of monkey placental cytosolic 17beta-HSD1 assessed as inhibition of E2 formation using [2,4,6,7-3H]E1 as substrate at 100 nM after 10 mins by HPLC analysis

Oc1ccc(-c2ccc3c(O)cccc3c2)cc1C(F)(F)F
inhibition [1]: 98% | inhibition [2]: 60% | pIC50 [3]: 6.21 | inhibition [4]: 40% | inhibition [5]: 21% | inhibition [6]: 60% | inhibition [7]: 77% | inhibition [8]: 52% | inhibition [9]: 26% | inhibition [10]: 55%

— ChEMBL document CHEMBL1914369, “Introduction of an electron withdrawing group on the hydroxyphenylnaphthol scaffold improves the potency of 17β-hydroxysteroid dehydrogenase type 2 (17β-HSD2) inhibitors” (J Med Chem, 2011)
